These results are taken from ChEMBL document CHEMBL1649135, “Use of a surface plasmon resonance method to investigate antibiotic and plasma protein interactions” (Antimicrob Agents Chemother, 2009).

Structures are written as SMILES. ≈ marks a conversion by molar mass, not a printed value.

Data set [1] has as its target T1, Albumin (Homo sapiens, UniProt P02768). Kind of data set: Binding affinity to human serum albumin assessed as fraction of binding sites occupied by compound at 22 to 44 ug/ml by SPR. It is filed as ADME. The settings on record: isolated protein. The method in brief: (§1)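 HSA amine-coupled on CM5 chip at 25°C, with a reference flow cell lacking protein. Compound in PBS with 5% DMSO, injected at 400 to 0.1 µM in twofold dilutions, 50 µl/min, 30 s association and 30 s dissociation. Reference-subtracted responses read 10 s into injection and DMSO-corrected. Fraction of sites occupied plotted against drug concentration from dose-response curves.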
On the technique in general: In SPR one partner is held on a chip, and binding of the other changes the refractive index at the surface.

A short description of data set [2]: Binding affinity to human alpha-1-acid glycoprotein assessed as compound binding sites level by SPR. It is filed as ADME. The method in brief:
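Ranking by SPR at 25°C. AGP was PDEA-modified and thiol-coupled to a CM5 chip; a reference surface carried no protein. Drugs at 250 µM in PBS with 5% DMSO were injected in randomized duplicates for 30 s at 50 µl/min. Responses were DMSO-calibration-corrected and normalized to a 10,000-RU immobilization level. Experiments were run in triplicate, mean ± SE.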

Data set [3] deals with Staphylococcus aureus. Kind of data set: Antimicrobial activity against Staphylococcus aureus CIP 76.25 by microdilution method in presence of 50% human serum. It is filed as functional. The method in brief: (§2)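 Broth microdilution MICs against S. aureus CIP 76.25 by CLSI (formerly NCCLS) standard methods, run in duplicate. Each test medium was supplemented with one serum component: 50% human serum, 4% HSA, 0.1% AGP or 1.6% human gamma globulins. These levels were chosen to match normal physiological concentrations. MIC was read as in standard testing.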
On the technique in general: Dilution methods test growth across graded concentrations, often in twofold steps.

The subject of data set [4] is Staphylococcus aureus. Kind of data set: Antimicrobial activity against Staphylococcus aureus CIP 76.25 by microdilution method in presence of 1.6% gamma globulin. It is filed as functional. The method in brief:
as §2

Data set [5] can be described thus: Protein binding in serum. It is filed as ADME, cell-free. As to conditions: read-out: PB (converted).
The subject of data set [6] is Staphylococcus aureus. Nature of the data set: Antimicrobial activity against Staphylococcus aureus CIP 76.25 by microdilution method. It counts as functional. The method in brief:
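S. aureus CIP 76.25 MICs determined in duplicate by CLSI standard broth microdilution.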

Data set [7] concerns Staphylococcus aureus. Kind of data set: Antimicrobial activity against Staphylococcus aureus CIP 76.25 by microdilution method in presence of 0.1% alpha-1-acid glycoprotein. It is filed as functional. The method in brief:
as §2

In data set [8] the test system is Staphylococcus aureus. Kind of data set: Antimicrobial activity against Staphylococcus aureus CIP 76.25 by microdilution method in presence of 4% human serum albumin. It is filed as functional. The method in brief:
as §2

For data set [9], the target named is T1, Albumin. Nature of the data set: Binding affinity to first site on human serum albumin by SPR. It counts as ADME. The method in brief:
(§3)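 SPR on a BIACORE 3000 at 25°C. HSA was amine-coupled to a CM5 chip at 40 µg/ml in 10 mM acetate, pH 5.2. Drug was injected from 400 µM to 0.1 µM in twofold dilutions in PBS with 5% DMSO at 50 µl/min, with 30 s association and 30 s dissociation. Responses were reference-subtracted, read 10 s into the injection and DMSO-corrected. Dose-response curves gave KD or fraction of sites occupied.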

In data set [10] the target is T1, Albumin. Nature of the data set: Binding affinity to human serum albumin assessed as fraction of binding sites occupied by compound at 180 ug/ml by SPR. The settings on record: isolated protein. It counts as ADME. The method in brief:
as §1

The target in data set [11] is T1, Albumin. Kind of data set: Binding affinity to human serum albumin assessed as fraction of binding sites occupied by compound at 146 to 220 ug/ml by SPR. It is filed as ADME. As to conditions: isolated protein. The method in brief:
as §3

Data set [12] deals with T1, Albumin. Kind of data set: Binding affinity to human serum albumin assessed as fraction of binding sites occupied by compound at 215 to 430 ug/ml by SPR. It counts as ADME. The settings on record: isolated protein. The method in brief: as §1
For data set [13], the target named is T1, Albumin. Nature of the data set: Binding affinity to human serum albumin assessed as fraction of binding sites occupied by compound at 20 ug/ml by SPR. The settings on record: isolated protein. It counts as ADME. The method in brief: as §1
The target in data set [14] is T1, Albumin. Kind of data set: Binding affinity to human serum albumin assessed as fraction of binding sites occupied by compound at 160 ug/ml by SPR. It counts as ADME. As to conditions: isolated protein. The method in brief: as §1
Data set [15] addresses T1, Albumin. Nature of the data set: Binding affinity to human serum albumin assessed as fraction of binding sites occupied by compound at 130 to 180 ug/ml by SPR. The settings on record: isolated protein. It counts as ADME. The method in brief:
as §3

In data set [16] the target is T1, Albumin. Nature of the data set: Binding affinity to human serum albumin assessed as fraction of binding sites occupied by compound at 7 to 15 ug/ml by SPR. It counts as ADME. The settings on record: isolated protein. The method in brief:
as §3

The target in data set [17] is T1, Albumin. Kind of data set: Binding affinity to human serum albumin assessed as fraction of binding sites occupied by compound at 120 ug/ml by SPR. It counts as ADME. As to conditions: isolated protein. The method in brief: as §3
Data set [18] addresses T1, Albumin. Kind of data set: Binding affinity to human serum albumin assessed as fraction of binding sites occupied by compound at 60 ug/ml by SPR. It is filed as ADME. The settings on record: isolated protein. The method in brief: as §3
Data set [19] concerns the target T1, Albumin. Nature of the data set: Binding affinity to human serum albumin assessed as fraction of binding sites occupied by compound at 80 to 120 ug/ml by SPR. It counts as ADME. As to conditions: isolated protein. The method in brief: as §3
Data set [20] concerns the target T1, Albumin. Nature of the data set: Binding affinity to human serum albumin assessed as fraction of binding sites occupied by compound at 245 ug/ml by SPR. It counts as ADME. The settings on record: isolated protein. The method in brief:
as §3

For data set [21], the target named is T1, Albumin. Nature of the data set: Binding affinity to human serum albumin assessed as fraction of binding sites occupied by compound at >325 ug/ml by SPR. It is filed as ADME. The settings on record: isolated protein. The method in brief: as §3

T1 sequence (P02768 whole entry): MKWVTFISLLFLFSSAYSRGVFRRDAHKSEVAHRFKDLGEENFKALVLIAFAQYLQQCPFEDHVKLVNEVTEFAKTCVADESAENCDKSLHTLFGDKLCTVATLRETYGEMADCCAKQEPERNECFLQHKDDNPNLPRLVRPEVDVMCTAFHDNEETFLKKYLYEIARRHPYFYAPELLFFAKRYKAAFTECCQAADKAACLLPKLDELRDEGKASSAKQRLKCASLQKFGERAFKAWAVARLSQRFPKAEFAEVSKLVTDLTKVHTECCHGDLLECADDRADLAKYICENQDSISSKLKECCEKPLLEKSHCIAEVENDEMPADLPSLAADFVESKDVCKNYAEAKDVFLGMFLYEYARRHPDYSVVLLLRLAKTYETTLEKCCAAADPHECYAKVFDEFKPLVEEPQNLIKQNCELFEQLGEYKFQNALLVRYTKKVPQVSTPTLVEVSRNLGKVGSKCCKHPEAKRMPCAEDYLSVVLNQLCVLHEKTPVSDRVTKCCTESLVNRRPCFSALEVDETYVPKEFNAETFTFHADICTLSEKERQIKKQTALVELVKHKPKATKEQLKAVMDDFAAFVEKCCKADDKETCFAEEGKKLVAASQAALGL

For the compound `CO/N=C(\C(=O)N[C@@H]1C(=O)N2C(C(=O)O)=C(COC(C)=O)CS[C@H]12)c1csc(N)n1` [CEFOTAXIME], the Ratio in data set [1] is given as 0.5; in data set [2], less than 1; in data set [10] it was 1. The MIC is 4 µg/mL in [3]; 2 µg/mL in data set [4]; 0.781 µg/mL (≈ 1.71 µM) in data set [6]; 1 µg/mL in data set [7]; 1 µg/mL in [8]. In addition, the fraction unbound in data set [5] was 0.97. For the same compound, the Kd in data set [9] came to 12 µM.
For the compound `CC[C@H]1OC(=O)[C@H](C)[C@@H](O[C@H]2C[C@@](C)(OC)[C@@H](O)[C@H](C)O2)[C@H](C)[C@@H](O[C@@H]2O[C@H](C)C[C@H](N(C)C)[C@H]2O)[C@](C)(O)C[C@@H](C)C(=O)[C@H](C)[C@@H](O)[C@]1(C)O` [ERYTHROMYCIN], the Ratio in data set [11] is 0.5; in data set [2] it was less than 1. Moreover, the minimal inhibitory concentration (MIC) is 2 µg/mL in data set [3]; 2 µg/mL in data set [4]; 0.195 µg/mL (≈ 0.266 µM) in data set [6]; 2 µg/mL in [7]; 2 µg/mL in [8]. Also, the fraction unbound in data set [5] was 0.81. Further, the affinity in data set [9], expressed as Kd, was 12 µM.
In the case of `CC(=O)O[C@H]1C[C@@]2(C)[C@@H](C[C@@H](O)[C@H]3[C@@]4(C)CC[C@@H](O)[C@@H](C)[C@@H]4CC[C@@]32C)/C1=C(\CCC=C(C)C)C(=O)O` [FUSIDIC ACID], the Ratio in [12] is recorded as 1.5; in [2] it was less than 1; in [13], 0.5; in [14], 1. Moreover, the MIC in [3] was found to be 1020 µg/mL; in data set [4], 2 µg/mL; in data set [6], 0.049 µg/mL (≈ 0.0948 µM); in [7] it was 2 µg/mL; in data set [8] it was 256 µg/mL. The fraction unbound in [5] was 0.03. This compound also displayed a Kd in [9] of 12 µM.
For `CCC[C@@H]1C[C@@H](C(=O)N[C@@H]([C@H]2O[C@H](SC)[C@H](O)[C@@H](O)[C@H]2O)[C@@H](C)O)N(C)C1` [LINCOMYCIN], the figures for the Ratio in data set [2] and in data set [15] were less than 1 and 0.5, respectively. The MIC in data set [3] stood at 2 µg/mL; in data set [4], 1 µg/mL; in data set [6] it was 0.391 µg/mL (≈ 0.962 µM); in data set [7] it was 2 µg/mL; in data set [8], 2 µg/mL. The fraction unbound in data set [5] was 0.25. For the same compound, the Kd in data set [9] is 12 µM.
Consider `CN(C)c1ccc(O)c2c1C[C@H]1C[C@H]3[C@H](N(C)C)C(O)=C(C(N)=O)C(=O)[C@@]3(O)C(O)=C1C2=O` [MINOCYCLINE], for which the Ratio in [2] is less than 1. In addition, the MIC in data set [3] worked out at 4 µg/mL; in data set [4], 1 µg/mL; in data set [6] it was 0.195 µg/mL (≈ 0.426 µM); in data set [7], 1 µg/mL; in [8] it was 4 µg/mL. Besides, the fraction unbound in data set [5] is 0.46. Besides, binding in [9] was put at a Kd of 12 µM.
As to `CO[C@@H]1[C@@H](OC(N)=O)[C@@H](O)[C@H](Oc2ccc3c(O)c(NC(=O)c4ccc(O)c(CC=C(C)C)c4)c(=O)oc3c2C)OC1(C)C` [NOVOBIOCIN], the Ratio is reported as less than 1 in [2], 0.5 in data set [16], 1.5 in [17] and 1 in data set [18]. In addition, the MIC in [3] turned out to be 1020 µg/mL; in [4] it was 2 µg/mL; in data set [6] it was 0.049 µg/mL (≈ 0.08 µM); in [7], 2 µg/mL; in data set [8], 256 µg/mL. The compound further returned a Kd in [9] of 12 µM.
For `CC1COc2c(N3CCN(C)CC3)c(F)cc3c(=O)c(C(=O)O)cn1c23` (configuration not stated) [OFLOXACIN], the MIC is 2 µg/mL in [3]; 2 µg/mL in data set [4]; 0.195 µg/mL (≈ 0.54 µM) in data set [6]; 1 µg/mL in [7]; 1 µg/mL in data set [8]. In data set [9], the Kd came to 12 µM.
Regarding `CO[C@H]1/C=C/O[C@@]2(C)Oc3c(C)c(O)c4c(O)c(c(/C=N/N5CCN(C)CC5)c(O)c4c3C2=O)NC(=O)/C(C)=C\C=C\[C@H](C)[C@H](O)[C@@H](C)[C@@H](O)[C@@H](C)[C@H](OC(C)=O)[C@@H]1C` [RIFAMPIN], the Ratio in data set [19] is 1; in data set [20], 0.5; in data set [2] it was less than 1; in data set [21], 1.5. The minimum inhibitory concentration (MIC) stood at 4 µg/mL in data set [3]; 2 µg/mL in data set [4]; 0.049 µg/mL (≈ 0.0595 µM) in data set [6]; 1 µg/mL in data set [7]; 4 µg/mL in data set [8]. In addition, the fraction unbound in data set [5] is 0.36. The compound also returned a Kd in data set [9] of 12 µM.
Take `CN[C@H](CC(C)C)C(=O)N[C@H]1C(=O)N[C@@H](CC(N)=O)C(=O)N[C@H]2C(=O)N[C@H]3C(=O)N[C@H](C(=O)N[C@H](C(=O)O)c4cc(O)cc(O)c4-c4cc3ccc4O)[C@H](O)c3ccc(c(Cl)c3)Oc3cc2cc(c3O[C@@H]2O[C@H](CO)[C@@H](O)[C@H](O)[C@H]2O[C@H]2C[C@](C)(N)[C@H](O)[C@H](C)O2)Oc2ccc(cc2Cl)[C@H]1O` [VANCOMYCIN]: the fraction unbound in [5] was 0.9. The same compound came in with an MIC in data set [6] of 0.781 µg/mL (≈ 0.539 µM). The same compound displayed a dissociation constant (Kd) in data set [9] of 12 µM.

A word on the MIC: it is the lowest concentration found to suppress growth. By Kd is commonly meant the constant that tells how readily two partners part at equilibrium. Low readings indicate a tighter complex, high ones a looser complex.
